From PMC4220649 (Blood Cancer Journal, 2014)
Values joined by “and” are separate entries in the source; they are usually repeats but may differ in a detail not shown here. Equal entries are not always repeated. “Also recorded” adds a separate entry of the source.

What was measured:
[1] = Plasma pharmacokinetics of ixazomib after IV bolus; assay type: in vivo, human; details: for DN AUC0–168 h: dose normalized; for DN AUC0–168 h / C0 / half-life / AUC0–168 h: plasma
[2] = system: patients with relapsed or refractory light-chain amyloidosis; details: weekly oral ixazomib; cited from earlier work
20S proteasome = 20S proteasome (Homo sapiens, UniProt P28074); test: Whole blood 20S proteasome activity; assay type: in vivo; details: for Emax / Time to Emax: whole blood 20S; for Maximal 20S proteasome inhibition / Time of maximal 20S proteasome inhibition after administration: whole blood, MTD 2.34 mg/m^2
In short: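 Whole blood was sampled after IV bolus dosing (0.125–3.11 mg/m2) on cycle 1 days 1 and 15. 20S proteasome activity was measured by fluorogenic assay.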

[3] = Urine pharmacokinetics of ixazomib; assay type: in vivo, human
[4] = system: relapsed/refractory lymphoma; test: Disease response by International Working Group criteria for lymphoma; assay type: in vivo, human; details: for Duration of response: follicular lymphoma patient
In short: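 CT and PET were done at screening, with repeat PET at end of cycles 2 and 4 if positive. Response was assessed at end of cycle 2, every 2 cycles to cycle 12, then every 4 cycles. Evaluable patients had measurable baseline disease and ⩾1 post-baseline assessment.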

[5] = system: patients with relapsed or refractory MM; details: cited from earlier work
[6] = weekly oral ixazomib, relapsed or refractory MM, after multiple dosing; cited from earlier work
[7] = system: patients with relapsed or refractory MM; details: twice-weekly oral ixazomib; cited from earlier work
[8] = day 15, IV 1.4 mg/m^2, n=4, geometric mean (%CV)
[9] = day 15, IV 3.11 mg/m^2, n=2, individual values
[10] = day 1, IV 1.4 mg/m^2, n=4, geometric mean (%CV)
[11] = day 1, IV 1.76 mg/m^2, n=6, geometric mean (%CV)
[12] = day 1, IV 2.34 mg/m^2, n=7, geometric mean (%CV)
[13] = day 1, IV 3.11 mg/m^2, n=5, geometric mean (%CV)
[14] = day 15, IV 0.5 mg/m^2, n=1, individual value
[15] = day 15, IV 1 mg/m^2, n=1, individual value
[16] = day 15, IV 2.34 mg/m^2, n=7, geometric mean (%CV)
[17] = day 1, IV 0.125 mg/m^2, n=1, individual value
[18] = day 1, IV 0.25 mg/m^2, n=1, individual value
[19] = day 1, IV 0.5 mg/m^2, n=1, individual value
[20] = day 1, IV 1 mg/m^2, n=1, individual value
[21] = day 15, IV 0.25 mg/m^2, n=1, individual value

Structure (SMILES): CC(C)C[C@H](NC(=O)CNC(=O)c1cc(Cl)ccc1Cl)B(O)O [ixazomib]
- Dose proportionality of plasma exposure ([1]; 0.5–3.11 mg/m^2): increased dose proportionally; also recorded: dose-proportionality of ixazomib exposure
- Accumulation of ixazomib between day 1 and day 15 doses ([1]; AUC0–168 h, Figure 1d): approximately twofold
- Accumulation ratio [1, 8]: 2.17 (7)
- Accumulation ratio ([1]; day 15, IV 2.34 mg/m^2, n=6, geometric mean (%CV)): 2.27 (15)
- Accumulation ratio [1, 9]: 2.02 and 2.21
- DN AUC0–168 h [1, 10]: 221 (41) hr/ng/ml/mg
- DN AUC0–168 h [1, 11]: 259 (49) hr/ng/ml/mg
- DN AUC0–168 h [1, 12]: 257 (50) hr/ng/ml/mg
- DN AUC0–168 h [1, 13]: 278 (46) hr/ng/ml/mg
- DN AUC0–168 h [1, 14]: 151 h/ng/mL/mg
- DN AUC0–168 h [1, 15]: 385 h/ng/mL/mg
- DN AUC0–168 h [1, 8]: 481 (34) hr/ng/ml/mg
- DN AUC0–168 h [1, 16]: 500 (55) hr/ng/ml/mg
- C0 ([1]; human, iv, 0.25 mg/m2, C0, plasma, day 1, IV 0.25 mg/m^2, n=1, individual value): 59.4 ng/mL
- C0 ([1]; human, iv, 1 mg/m2, C0, plasma, day 15, IV 1 mg/m^2, n=1, individual value): 383 ng/mL
- C0 ([1]; human, iv, 1.4 mg/m2, C0, plasma, day 1, IV 1.4 mg/m^2, n=4, geometric mean (%CV)): 714 ng/mL
- C0 ([1]; human, iv, 1.4 mg/m2, C0, plasma, day 15, IV 1.4 mg/m^2, n=4, geometric mean (%CV)): 497 ng/mL
- half-life ([1]; human, iv, 1.4 mg/m2, t½, terminal disposition phase half-life, day 15, IV 1.4 mg/m^2, n=4, geometric mean (%CV)): 209 h
- C0 ([1]; human, iv, 1.76 mg/m2, C0, plasma, day 1, IV 1.76 mg/m^2, n=7, geometric mean (%CV)): 542 ng/mL
- C0 ([1]; human, iv, 1.76 mg/m2, C0, plasma, day 15, IV 1.76 mg/m^2, n=3, geometric mean (%CV)): 499 ng/mL
- half-life ([1]; human, iv, 1.76 mg/m2, t½, terminal disposition phase half-life, day 15, IV 1.76 mg/m^2, n=3, geometric mean (%CV)): 146 h
- C0 ([1]; human, iv, 2.34 mg/m2, C0, plasma, day 15, IV 2.34 mg/m^2, n=7, geometric mean (%CV)): 803 ng/mL
- half-life ([1]; human, iv, 2.34 mg/m2, t½, terminal disposition phase half-life, day 15, IV 2.34 mg/m^2, n=7, geometric mean (%CV)): 108 h
- C0 ([1]; human, iv, 3.11 mg/m2, C0, plasma, day 1, IV 3.11 mg/m^2, n=5, geometric mean (%CV)): 961 ng/mL
- C0 ([1]; human, iv, 3.11 mg/m2, C0, plasma, day 15, IV 3.11 mg/m^2, n=2, individual values): 1110 ng/mL
- half-life ([1]; human, iv, 3.11 mg/m2, t½, terminal disposition phase half-life, day 15, IV 3.11 mg/m^2, n=2, individual values): 97.9 h
- half-life ([1]; human, iv, Terminal half-life, after multiple dosing, weekly IV): 96 to 288 h
- Rapid initial disposition phase over by ([1]; multi-phasic disposition after IV administration): ≤ 4 h
- AUC0–168 h [1, 10]: 637 (30) hr/ng/ml
- AUC0–168 h [1, 11]: 821 (48) hr/ng/ml
- AUC0–168 h [1, 12]: 1060 (37) hr/ng/ml
- AUC0–168 h [1, 13]: 1680 (39) hr/ng/ml
- AUC0–168 h [1, 14]: 175 h/ng/mL
- AUC0–168 h [1, 15]: 732 h/ng/mL
- AUC0–168 h [1, 8]: 1390 (24) hr/ng/ ml
- AUC0–168 h [1, 16]: 2110 (41) hr/ng/ ml
- AUC0–168 h [1, 9]: 2090 h/ng/mL and 3080 h/ng/mL
- C0 [1, 9]: 1280 ng/mL
- Rate of all-cause rash/maculopapular rash [2]: 18%
- Dose dependence of maximal whole blood 20S proteasome inhibition (20S proteasome; 0.125–3.11 mg/m^2): dose-dependent increase
- AUE0–168 h (20S proteasome; area under 20S inhibition vs time curve, day 1, IV 1.4 mg/m^2, n=3, mean (±s.d.)): 2000 (±1160) % inhibition/h
- Emax (20S proteasome; [17]): 5.15 % inhibition
- Time to Emax (20S proteasome; [17]): 0.25 h
- Emax (20S proteasome; [18]): 18.5 % inhibition
- Time to Emax (20S proteasome; [18]): 0.083 h
- Emax (20S proteasome; [19]): 33.2 % inhibition
- Time to Emax (20S proteasome; [19]): 0.1 h
- Emax (20S proteasome; [20]): 50.5 % inhibition
- Time to Emax (20S proteasome; [20]): 0.083 h
- Emax (20S proteasome; day 1, IV 1.4 mg/m^2, n=3, mean (±s.d.)): 66.3 (±14.8) % inhibition
- Time to Emax (20S proteasome; day 1, IV 1.4 mg/m^2, n=3, median (range)): 0.117 (0.1–0.133) h
- Emax (20S proteasome; day 1, IV 1.76 mg/m^2, n=7, mean (±s.d.)): 72.2 (±8.1) % inhibition
- Time to Emax (20S proteasome; day 1, IV 1.76 mg/m^2, n=7, median (range)): 0.083 (0.083–0.1) h
- Emax (20S proteasome; day 1, IV 2.34 mg/m^2, n=5, mean (±s.d.)): 81.9 (±3.2) % inhibition
- Time to Emax (20S proteasome; day 1, IV 2.34 mg/m^2, n=5, median (range)): 0.083 (0.083–0.25) h
- Emax (20S proteasome; day 1, IV 3.11 mg/m^2, n=4, mean (±s.d.)): 80.2 (±3.6) % inhibition
- Time to Emax (20S proteasome; day 1, IV 3.11 mg/m^2, n=4, median (range)): 0.109 (0.083–0.533) h
- Emax (20S proteasome; [21]): 64.3 % inhibition
- Time to Emax (20S proteasome; [21]): 0.1 h
- Emax (20S proteasome; [14]): 19.2 % inhibition
- Time to Emax (20S proteasome; [14]): 0.1 h
- Emax (20S proteasome; [15]): 44.4 % inhibition
- Time to Emax (20S proteasome; [15]): 0.083 h
- Emax (20S proteasome; day 15, IV 1.4 mg/m^2, n=3, mean (±s.d.)): 69.8 (±10.6) % inhibition
- Time to Emax (20S proteasome; day 15, IV 1.4 mg/m^2, n=3, median (range)): 0.083 (0.083–0.083) h
- Emax (20S proteasome; day 15, IV 1.76 mg/m^2, n=3, mean (±s.d.)): 74.8 (±4.5) % inhibition
- Time to Emax (20S proteasome; day 15, IV 1.76 mg/m^2, n=3, median (range)): 0.083 (0.033–0.083) h
- Emax (20S proteasome; day 15, IV 2.34 mg/m^2, n=4, mean (±s.d.)): 79.6 (±4.9) % inhibition
- Time to Emax (20S proteasome; day 15, IV 2.34 mg/m^2, n=4, median (range)): 0.167 (0.083–0.25) h
- Emax (20S proteasome; [9]): 82.3 % inhibition and 85 % inhibition
- Time to Emax (20S proteasome; [9]): 0.083 h and 0.117 h
- Maximal 20S proteasome inhibition (20S proteasome; day 1): 82%
- Time of maximal 20S proteasome inhibition after administration (20S proteasome; day 1): 5 min
- Maximal 20S proteasome inhibition (20S proteasome; day 15): 80%
- Time of maximal 20S proteasome inhibition after administration (20S proteasome; day 15): 10 min
- Fraction of ixazomib excreted unchanged in urine ([3]; 25 patients, days 1 and 15, 0 to 4 h): < 1 % of the administered dose
- CL renal ([3]; human, urine, intravenous): < 8.5 mL/min
- Patients achieving responses (CR or PR) ([4]; 26 evaluable patients): five
- Duration of response ([4]; 1.4 mg/m^2): 24.1 months
- Duration of response ([4]; 2.34 mg/m^2): 2 months
- Responders among follicular lymphoma patients ([4]; one complete and three partial responses): 4/11 and 4 of 11
- Responders among peripheral T-cell lymphoma patients ([4]; partial response): 1/4
- Median duration of stable disease ([4]; six patients, range 1.7–5.4): 3.6 months
- Any-grade drug-related PN, patients ([5]; weekly oral ixazomib in MM): 20%
- Drug-related grade 3 PN, patients ([5]; weekly oral ixazomib in MM): 2%
- Rate of drug-related AEs in the Skin and subcutaneous tissue disorders System Organ Class ([5]; weekly oral ixazomib, relapsed or refractory MM): 22%
- Terminal half-life [6]: 96 to 288 h
- Rate of drug-related rash [7]: 28%
- Rate of drug-related skin and subcutaneous tissue disorders [7]: 40%
